Measurements published in ChEMBL document CHEMBL1124850, “Synthesis and antibacterial activity of thiazolo-, oxazolo-, and imidazolo[3,2-a][1,8]naphthyridinecarboxylic acids” (J Med Chem, 1990).
Values after ≈ are worked out from the molar mass of the structure shown.

Key:
[1] = system: Acinetobacter calcoaceticus; experiment: Activity against Acinetobacter calcoaceticus (AC54); assay type: functional
Summary of the method: (§1)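 Agar dilution MIC: serial 2-fold dilutions in Mueller-Hinton agar, inoculum about 10^6 CFU/mL, incubated at 37 °C for 18 h. The MIC is the lowest concentration that prevents visible bacterial growth.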

[2] = system: Bacillus subtilis; experiment: Activity against Bacillus subtilis (ATCC 6633); assay type: functional; summary of the method: as §1
[3] = system: Nucleic Acid; experiment: Inhibitory effect on DNA gyrase supercoiling activity from Escherichia coli K-12 C600; assay type: functional
[4] = system: Klebsiella aerogenes; experiment: Activity against Enterobacter aerogenes (ATCC 13048); assay type: functional; summary of the method: as §1
[5] = system: Escherichia coli; experiment: Activity against Escherichia coli (K-12 C600); assay type: functional; summary of the method: as §1
[6] = system: Escherichia coli; experiment: Activity against Escherichia coli (KC-14); assay type: functional; summary of the method: as §1
[7] = system: Klebsiella pneumoniae; experiment: Activity against Klebsiella pneumoniae (PCI-602); assay type: functional; summary of the method: as §1
[8] = system: Pseudomonas aeruginosa; experiment: Activity against Pseudomonas aeruginosa (E-2); assay type: functional; summary of the method: as §1
[9] = system: Staphylococcus aureus; experiment: Activity against Staphylococcus aureus (FDA207PJC-1); assay type: functional; summary of the method: as §1
[10] = system: Staphylococcus aureus; experiment: Activity against Staphylococcus aureus (IID 803); assay type: functional; summary of the method: as §1
[11] = system: Staphylococcus epidermidis; experiment: Activity against Staphylococcus epidermidis (IAM 1296); assay type: functional; summary of the method: as §1
[12] = system: Enterococcus faecalis; experiment: Activity against Streptococcus faecalis (IID 682); assay type: functional; summary of the method: as §1
[13] = system: Pseudomonas cepacia (Burkholderia cepacia); experiment: Activity against Pseudomonas cepacia (IID-1341)
[14] = system: Burkholderia cepacia; experiment: Activity against Pseudomonas cepacia (IID-1341); assay type: functional; summary of the method: as §1

Row | SMILES | MIC [1] [µg/mL] | MIC [2] [µg/mL] | IC50 [3] [µg/mL] | MIC [4] [µg/mL] | MIC [5] [µg/mL] | MIC [6] [µg/mL] | MIC [7] [µg/mL] | MIC [8] [µg/mL] | MIC [9] [µg/mL] | MIC [10] [µg/mL] | MIC [11] [µg/mL] | MIC [12] [µg/mL] | MIC [13] [µg/mL] | MIC [14] [µg/mL]
1 | CC1COc2c(C(=O)O)c(=O)c3cc(F)c(N4CCN(C)CC4)nc3n21 (centres undefined) | > 25 | 3.13 (≈ 8.64 µM) | 6.11 (≈ 16.9 µM) | 6.25 (≈ 17.2 µM) | 12.5 (≈ 34.5 µM) | 6.25 (≈ 17.2 µM) | 0.78 (≈ 2.15 µM) | > 25 | 12.5 (≈ 34.5 µM) | 12.5 (≈ 34.5 µM) | > 25 | > 25 | > 25 | –
2 | CCn1cc(C(=O)O)c(=O)c2cc(F)c(N3CCNCC3)nc21 [ENOXACIN] | 3.13 (≈ 9.77 µM) | 0.2 (≈ 0.624 µM) | – | 0.2 (≈ 0.624 µM) | 0.2 (≈ 0.624 µM) | 0.2 (≈ 0.624 µM) | 0.1 (≈ 0.312 µM) | 1.56 (≈ 4.87 µM) | 0.78 (≈ 2.44 µM) | 0.78 (≈ 2.44 µM) | 3.13 (≈ 9.77 µM) | 3.13 (≈ 9.77 µM) | – | 6.25 (≈ 19.5 µM)
3 | CC1COc2c(N3CCN(C)CC3)c(F)cc3c(=O)c(C(=O)O)cn1c23 (centres undefined) [OFLOXACIN] | 0.39 (≈ 1.08 µM) | 0.1 (≈ 0.277 µM) | 0.59 (≈ 1.63 µM) | 0.1 (≈ 0.277 µM) | 0.2 (≈ 0.553 µM) | 0.1 (≈ 0.277 µM) | 0.05 (≈ 0.138 µM) | 1.56 (≈ 4.32 µM) | 0.39 (≈ 1.08 µM) | 0.39 (≈ 1.08 µM) | 0.78 (≈ 2.16 µM) | 1.56 (≈ 4.32 µM) | – | 6.25 (≈ 17.3 µM)

Other lines, results leading:

Row | MIC [1] [µg/mL] | MIC [2] [µg/mL] | IC50 [3] [µg/mL] | MIC [4] [µg/mL] | MIC [5] [µg/mL] | MIC [6] [µg/mL] | MIC [7] [µg/mL] | MIC [8] [µg/mL] | MIC [9] [µg/mL] | MIC [10] [µg/mL] | MIC [11] [µg/mL] | MIC [12] [µg/mL] | MIC [13] [µg/mL] | MIC [14] [µg/mL] | SMILES
4 | 100 (≈ 277 µM) | 25 (≈ 69.2 µM) | > 25 | 50 (≈ 138 µM) | 50 (≈ 138 µM) | 50 (≈ 138 µM) | 6.25 (≈ 17.3 µM) | 100 (≈ 277 µM) | 100 (≈ 277 µM) | 100 (≈ 277 µM) | 100 (≈ 277 µM) | 100 (≈ 277 µM) | – | 100 (≈ 277 µM) | CN1CCN(c2nc3c(cc2F)c(=O)c(C(=O)O)c2n3CCN2C)CC1
5 | 0.39 (≈ 1.07 µM) | 0.1 (≈ 0.274 µM) | 0.52 (≈ 1.43 µM) | 0.2 (≈ 0.549 µM) | 0.2 (≈ 0.549 µM) | 0.2 (≈ 0.549 µM) | 0.05 (≈ 0.137 µM) | 1.56 (≈ 4.28 µM) | 0.39 (≈ 1.07 µM) | 0.39 (≈ 1.07 µM) | 1.56 (≈ 4.28 µM) | 6.25 (≈ 17.2 µM) | – | 3.13 (≈ 8.59 µM) | CN1CCN(c2nc3c(cc2F)c(=O)c(C(=O)O)c2n3CCS2)CC1
